Data as given in ChEMBL document CHEMBL1144813, “4'-Methyl-4,5'-bithiazole-based correctors of defective delta F508-CFTR cellular processing” (Bioorg Med Chem Lett, 2008).
pEC50: −log10 of the molar value. Active and inactive are the calls of the source. No cut-off for these calls is given here.

What was measured:
Type in all cases: cell-based
[1] = test system: Cystic fibrosis transmembrane conductance regulator (Homo sapiens), P13569 [F508del]; assay: Corrector activity at human CFTR deltaF508 mutant expressed in FRT cells assessed as iodide influx at 10 uM
Outline: (§1)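 FRT epithelial cells stably co-expressing human ΔF508-CFTR and halide sensor YFP-H148Q/I152L; grown 24 h at 37°C, then 20 h with compound. PBS wash, then forskolin 20 μM plus genistein 50 μM for 20 min. Fluorescence read 2 s baseline, then 12 s after iodide-substituted PBS addition; influx rate from exponential fit of final 11.5 s, normalized to initial fluorescence; DMSO vehicle negative control.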

[2] = test system: Cystic fibrosis transmembrane conductance regulator (Homo sapiens), P13569 [F508del]; assay: Corrector activity at human CFTR deltaF508 mutant expressed in FRT cells assessed as iodide influx at 25 uM; outline: as §1
[3] = biological target: Cystic fibrosis transmembrane conductance regulator (Homo sapiens, UniProt P13569, F508DEL); assay: Corrector activity at human CFTR deltaF508 mutant expressed in FRT cells assessed as iodide influx; settings: read-out: Kd; outline: as §1
Sequence of Cystic fibrosis transmembrane conductance regulator (P13569 as listed by the source): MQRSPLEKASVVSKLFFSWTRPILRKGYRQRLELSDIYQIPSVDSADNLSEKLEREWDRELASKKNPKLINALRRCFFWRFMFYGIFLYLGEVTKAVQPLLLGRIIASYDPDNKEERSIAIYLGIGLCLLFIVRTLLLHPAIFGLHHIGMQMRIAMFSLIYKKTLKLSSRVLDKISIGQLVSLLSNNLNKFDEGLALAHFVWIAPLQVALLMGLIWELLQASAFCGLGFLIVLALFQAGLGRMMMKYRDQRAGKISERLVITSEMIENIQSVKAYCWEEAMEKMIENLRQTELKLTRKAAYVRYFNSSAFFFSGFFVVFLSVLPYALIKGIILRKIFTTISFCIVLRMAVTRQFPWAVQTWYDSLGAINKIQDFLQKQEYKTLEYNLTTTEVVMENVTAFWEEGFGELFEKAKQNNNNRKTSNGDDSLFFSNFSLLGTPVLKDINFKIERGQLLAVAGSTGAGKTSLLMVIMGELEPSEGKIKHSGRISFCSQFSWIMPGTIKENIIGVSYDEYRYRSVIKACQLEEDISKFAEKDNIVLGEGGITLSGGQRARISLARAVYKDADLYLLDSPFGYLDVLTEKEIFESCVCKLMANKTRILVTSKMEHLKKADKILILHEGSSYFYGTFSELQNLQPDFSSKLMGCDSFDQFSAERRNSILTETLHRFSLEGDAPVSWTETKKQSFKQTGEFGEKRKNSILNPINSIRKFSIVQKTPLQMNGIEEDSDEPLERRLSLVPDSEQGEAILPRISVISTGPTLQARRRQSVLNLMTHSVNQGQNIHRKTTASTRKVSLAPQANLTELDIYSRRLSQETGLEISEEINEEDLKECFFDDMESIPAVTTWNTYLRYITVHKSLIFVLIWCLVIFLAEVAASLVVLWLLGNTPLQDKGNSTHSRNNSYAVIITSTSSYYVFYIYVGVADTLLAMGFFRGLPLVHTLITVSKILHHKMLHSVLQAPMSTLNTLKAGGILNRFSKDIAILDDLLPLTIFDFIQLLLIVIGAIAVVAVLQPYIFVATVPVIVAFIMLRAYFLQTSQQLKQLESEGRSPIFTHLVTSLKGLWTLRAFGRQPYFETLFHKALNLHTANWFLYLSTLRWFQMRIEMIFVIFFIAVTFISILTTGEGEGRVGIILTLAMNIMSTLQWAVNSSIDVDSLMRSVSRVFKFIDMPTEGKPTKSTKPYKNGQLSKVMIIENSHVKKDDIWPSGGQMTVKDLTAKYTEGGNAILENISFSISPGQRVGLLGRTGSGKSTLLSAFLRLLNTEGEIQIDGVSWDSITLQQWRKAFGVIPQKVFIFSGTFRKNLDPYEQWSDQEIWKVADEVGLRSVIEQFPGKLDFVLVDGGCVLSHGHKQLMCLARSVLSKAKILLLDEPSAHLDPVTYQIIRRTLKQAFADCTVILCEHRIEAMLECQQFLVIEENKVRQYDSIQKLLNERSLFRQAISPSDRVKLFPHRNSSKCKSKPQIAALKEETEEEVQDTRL

Sequence of Cystic fibrosis transmembrane conductance regulator (Homo sapiens), P13569 [F508del] (P13569 as listed by the source): as above

Row | Activity [1] | Activity [2] | pEC50 [3] | Structure (SMILES)
1 | Active | Active | – | COc1c(Cl)cccc1Nc1nc(-c2sc(NC(=O)c3ccccc3)nc2C)cs1
2 | – | – | 5.96 | Cc1ccc(Nc2nc(-c3sc(NC(=O)c4ccc(Cl)cc4)nc3C)cs2)cc1
3 | Active | Active | 6.05 | COc1ccc(Cl)cc1Nc1nc(-c2sc(NC(=O)c3ccccc3)nc2C)cs1
4 | – | – | 6.15 | COc1ccc(Cl)cc1Nc1nc(-c2sc(NC(=O)C(C)(C)C)nc2C)cs1
5 | Active | Active | – | Cc1nc(NC(=O)c2ccccc2)sc1-c1csc(Nc2cccc(Cl)c2Cl)n1
6 | – | – | 5.96 | COc1ccc(OC)c(Nc2nc(-c3sc(NC(=O)c4ccc(Cl)cc4)nc3C)cs2)c1
7 | – | – | 5.96 | Cc1nc(NC(=O)c2ccc(Cl)cc2)sc1-c1csc(Nc2ccc(Cl)cc2)n1
8 | – | – | 5.96 | CCCCCCC(=O)Nc1nc(C)c(-c2csc(Nc3cc(OC)ccc3OC)n2)s1
9 | – | – | 6.10 | Cc1nc(NC(=O)c2ccc([N+](=O)[O-])cc2)sc1-c1csc(Nc2ccc(Cl)cc2)n1
10 | – | – | 6.10 | CCOc1ccccc1Nc1nc(-c2sc(NC(=O)C(C)(C)C)nc2C)cs1
